Screens (PubChem)
An excerpt weighted towards active compounds, which were near 3.9% of everything screened.
STAT1 act-1 – STAT1 signaling activators, primary screen, cell-based, HTS, luciferase reporter | actives 2.6% (n = 200,000) | NIH 3T3 STAT1-luciferase reporter, IFN-gamma, luminescence; 100% = IFN-gamma alone, no compound | activation (% of control), % at 5.5 µM;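 active means activation above the screen-wide mean activation plus 3 SD, cut at about 130% in these data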
NF-kB neuron act – activators of NF-kB expression in neurons, primary screen, cell-based, HTS | actives 1.6% (n = 190,000) | fold change at 12.5 µM | human neuronal cells, NF-kB reporter expression; active compounds read high; in the data active means fold change above about 3.3
STAT1 blocker – STAT1 signaling inhibitors, primary screen, cell-based, HTS, luciferase reporter | NIH 3T3 STAT1-luciferase reporter, IFN-gamma, luminescence | inhibition, % at 5.5 µM | actives 0.35% (n = 200,000) | AID 920, 2007;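 active means inhibition above a set limit, the mean inhibition across all tested compounds plus 3 SD, cut at about 34% in these data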
APP 5'UTR act – activators of APP 5'UTR luciferase reporter, primary screen, SH-SY5Y cells. SH-SY5Y APP 5'UTR luciferase reporter, luminescence; zero percent = DMSO vehicle wells. activation, % at 2 µM. actives 1% (n = 190,000);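 active means activation above a set limit, based on mean plus 3 SD of controls, cut at about 140% in these data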
STAT3 act-1 – IL-6 driven STAT3 reporter potentiators, primary screen, U3A cells, luciferase, luminescence, MLSCN library; activation (% of control), % at 5.6 µM; IL-6 STAT3-luciferase reporter; 100% = signal with IL-6 EC80 alone; AID 871, 2007; actives 0.91% (n = 190,000);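 active means activation above the screen-wide mean of compound activation plus 3 SD, cut at about 130% in these data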
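Material: STAT1-lacking human U3A cells, STAT3 luciferase reporter | Benchmarks: IL-6-only wells as 100% reference | Probe or stimulus: IL-6 (33 ng/mL) | Timing: Compound 1 h, then IL-6 6 h at 37 °C | Detection: Luminescence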
Pf gametocyte – late stage P. falciparum gametocyte viability inhibitors, primary screen, ATP luminescence, HTS. P. falciparum stage V gametocytes, 24 h. inhibition, % at 10.9 µM. actives 0.065% (n = 150,000). AID 743093, 2013;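 active means inhibition above the mean plus 3 SD of compounds within the control limits, set per campaign, cut at about 38% in these data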
STAT3 act-2 – STAT3 reporter potentiators, retest of hits, confirmation, U3A cells, luciferase, luminescence. shares compounds with STAT3 act-1. IL-6 potentiation; U3A cells lack STAT1; 100 means same as IL-6 alone. potentiation (% of control), % at 5.7 µM. actives 64% (n = 1,200). AID 1267, 2008;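 active means percent activation of the STAT3 luciferase reporter above a set limit taken from the earlier primary screen, cut at about 130% in these data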
NFkB act STAT3ct – NF-kB reporter activators in human cells, counter-screen for STAT3 activator project; shares compounds with STAT3 act-1; NF-kappaB reporter activation; activation (% of control), % at 5.7 µM; actives 11% (n = 1,200); AID 1309, 2008; in the data active means activation above about 120%;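 further: reporter induced by TNF-alpha stimulation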
STAT1 act-2 – STAT1 reporter activators, IFN-gamma induced, counter-screen for STAT3 activator project, cell-based, NIH 3T3, luciferase luminescence; shares compounds with STAT3 act-1; AID 1318, 2008; actives 13% (n = 1,200); activation (% of control), % at 5.7 µM; NIH 3T3 STAT1-luciferase reporter;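 active means activation above the solvent-only control well mean plus 3 SD, set per screening run, cut at about 120% in these data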
Hits are given with their value; - = inactive; . = not tested or not shown.

SMILES	STAT1 act-1	NF-kB neuron act	STAT1 blocker	APP 5'UTR act	STAT3 act-1	Pf gametocyte	STAT3 act-2	NFkB act STAT3ct	STAT1 act-2
CC(=O)Oc1ccccc1-n1c(C)nc(=O)c(-c2ccccc2)c1C	.	.	.	.	.	-	.	.	.
N#Cc1c(NC(=O)CSc2nnc(-c3ccccc3)o2)sc2c1CCCC2	-	-	-	-	-	.	.	.	.
COc1ccc(-n2nnnc2SCc2nc3ccccc3s2)cc1	-	-	-	-	146	.	138	125	142
O=C1c2ccccc2CC1Sc1nnc(-c2ccccn2)o1 (stereo not given)	-	-	-	-	149	.	-	-	-
CC(=O)/C(=N/Nc1ccccc1)Sc1nnc(C(O)c2ccccc2)n1-c1ccccc1 (stereo not given)	-	-	-	-	-	-	.	.	.
O=C1C2=C(Nc3ccccc3SC2c2ccco2)c2ccccc21 (stereo not given)	-	-	-	-	137	.	-	-	-
O=[N+]([O-])c1ccc(Nc2ccc(Cl)cc2)nc1	-	-	-	-	-	-	.	.	.
Cc1cccc(C2c3[nH]c4ccccc4c3CCN2C(=O)c2cc(C(C)C)nc(N)n2)n1 (stereo not given)	-	-	-	-	-	-	.	.	.
Cc1cc(C(=O)COc2ccccc2C(N)=O)c(C)n1CC1CCCO1 (stereo not given)	-	-	-	-	-	-	.	.	.
O=C1CCCC/C=C\C[C@H](CC(=O)N(CCO)Cc2ccccc2)C(=O)N2CCC[C@@H]2CO1	.	.	.	.	.	-	.	.	.
O=C(c1nc2ccccn2c1CNCCn1ccc2ccccc21)N1CCOCC1	.	.	.	.	.	-	.	.	.
CCCCCc1ccc(-c2ccc(/C=C/C(N)=O)cc2)nc1	-	-	-	-	-	-	.	.	.
O=C(c1c(F)cccc1F)N1CCCc2ccccc21	.	.	.	.	.	-	.	.	.
CCOc1ccc(N2C(=O)C3Sc4[nH]c(=O)sc4C(/C=C/c4ccccc4)C3C2=O)cc1 (stereo not given)	-	-	-	-	141	-	-	-	-
Cc1cc2ccccn2c1C(=O)Nc1ccc(Cl)cc1	-	-	-	-	155.9	.	165.9	-	-
N#C/C(=C\Nc1ccccc1O)c1nc2ccccc2o1	-	-	-	-	165.3	-	183.5	-	-
c1ccc(-c2cc3c(-n4cccc4)ncnc3o2)cc1	-	-	-	-	151	.	160	-	-
N#C/C(=C\c1ccc([N+](=O)[O-])cc1)c1nc(C2CC2)cs1	-	-	-	-	-	.	.	.	.
c1ccc(C(Cc2nc(-c3cccnc3)no2)c2ccccc2)cc1	-	-	-	-	-	.	.	.	.
Cc1nc(C(F)(F)F)c(C(=O)N/N=C(\N)c2cccnc2)s1	-	-	-	-	-	-	.	.	.
COc1ccc(S(=O)(=O)Nc2c(C(=O)O)[nH]c3ccccc23)c(OC)c1	-	-	-	-	166	-	159	-	-
N#C/C(=C(/O)COC(=O)CCc1ccc(S(=O)(=O)N2CCOCC2)cc1)c1nc2ccccc2[nH]1	-	-	-	-	149	-	144	-	-
Cc1ccc(C2=Nc3ccccc3NC(C)(c3ccc(C)o3)C2)o1 (stereo not given)	-	-	-	-	138	.	-	-	-
Cc1nn(-c2cccc(Cl)c2)c2nc(-c3ccncc3)cc(C(=O)N3CCOCC3)c12	-	-	-	-	-	.	.	.	.
Cc1c(Cl)cccc1NC(=O)C1COc2ccccc2O1 (stereo not given)	.	.	.	.	.	-	.	.	.
SMILES	STAT1 act-1	NF-kB neuron act	STAT1 blocker	APP 5'UTR act	STAT3 act-1	Pf gametocyte	STAT3 act-2	NFkB act STAT3ct	STAT1 act-2
COCCNC(=O)C1CC(c2ccccc2C(F)(F)F)=NO1 (stereo not given)	.	.	.	.	.	-	.	.	.
COCCSc1ccccc1C(=O)NCCc1ccccc1	-	-	-	-	138	-	149	-	-
COc1cccc(-c2cc(C(=O)Nc3ccc(N(C)C(C)=O)cc3)c3cc(Br)ccc3n2)c1	.	.	.	.	.	-	.	.	.
COc1ccc(/C=C/c2nc(-c3ccccc3O)n(-c3ccccc3)n2)cc1	-	-	-	-	-	-	.	.	.
CCOC(=O)C1(O)CC(C)=NN1C(=O)c1cccc(Cl)c1 (stereo not given)	-	-	-	-	-	-	.	.	.
O=C1NC2=C(CCc3ccccc32)C(c2ccccc2)N1 (stereo not given)	-	-	-	-	147.7	-	-	-	-
CCOC(=O)c1[nH]c2ccccc2c1NC(=S)Nc1ccccc1C	-	-	-	-	152	.	155	-	-
N#Cc1ccsc1NC(=O)CSc1ncn[nH]1	-	-	-	-	-	-	.	.	.
NS(=O)(=O)c1ccc(NCC2COc3ccccc3O2)c([N+](=O)[O-])c1 (stereo not given)	-	-	-	-	-	-	.	.	.
CCOC(=O)c1cnc(SCC(=O)c2ccc(C)cc2)nc1N	-	-	-	-	-	.	.	.	.
COc1cccc(-c2nc(Oc3cccc(C)c3C)c3ccccc3n2)c1O	-	-	-	-	140	-	136	-	-
CC(C)C1NC(=S)N(Cc2ccccc2)C1=O (stereo not given)	-	-	-	-	142	.	-	-	-
Oc1ccc(Cl)cc1-c1cc(-c2ccccc2)n[nH]1	-	-	-	-	148	.	142	-	125
O=C(N/N=C/c1ccc(OC(=O)c2ccco2)cc1)c1ccc[n+]([O-])c1	.	.	.	.	.	-	.	.	.
COCCCNC(=O)c1cc2c(-c3ccc(Cl)cc3)nn(C)c2s1	-	-	-	-	151.0	.	143.2	-	-
COc1ccccc1-c1cc(C(=O)N/N=C/c2ccc(C)s2)c2ccccc2n1	-	-	-	-	139	.	137	-	-
CC(OC(=O)c1ccc(S(=O)(=O)NCc2ccco2)cc1)C(=O)Nc1ncc(Cl)cc1Cl (stereo not given)	-	-	-	-	-	-	.	.	.
Cc1ccccc1CC(=O)N1CCCC1	.	.	.	.	.	-	.	.	.
Cc1ccc(NC(=O)c2cc3ccccc3o2)cc1Cl	.	.	.	.	.	-	.	.	.
COc1ccccc1C(=O)Nc1cc2cc(Br)ccc2oc1=O	-	-	-	-	137	-	138	-	134
Cc1cc(C)n2nc(C(=O)NCc3ccccc3)cc2n1	-	-	-	-	-	.	.	.	.
Cc1ccc(C)c(S(=O)(=O)Nc2cc(SCC(=O)O)c(O)c3ccccc23)c1	-	-	-	-	143.0	.	145.6	-	-
Cc1nn(-c2ccccc2)c2sc(C(=O)O)cc12	-	-	-	-	-	.	.	.	.
COc1ccc(NC(=O)c2[nH]c(C)c(C(C)=O)c2C)cc1	-	-	-	-	143	-	159	121	129
